Results: ChEMBL document CHEMBL1134370, “Pharmacophore analysis of the nuclear oxysterol receptor LXRalpha” (J Med Chem, 2001)

How the values were obtained:
[1] = biological target: T1, Oxysterols receptor LXR-alpha (Homo sapiens) (UniProt Q13133); assay: Tested for its ability to activate Liver X receptor-alpha expressed as Relative efficacy determined by maximal increase in relative fluorescence in LiSA
T1 sequence (whole entry): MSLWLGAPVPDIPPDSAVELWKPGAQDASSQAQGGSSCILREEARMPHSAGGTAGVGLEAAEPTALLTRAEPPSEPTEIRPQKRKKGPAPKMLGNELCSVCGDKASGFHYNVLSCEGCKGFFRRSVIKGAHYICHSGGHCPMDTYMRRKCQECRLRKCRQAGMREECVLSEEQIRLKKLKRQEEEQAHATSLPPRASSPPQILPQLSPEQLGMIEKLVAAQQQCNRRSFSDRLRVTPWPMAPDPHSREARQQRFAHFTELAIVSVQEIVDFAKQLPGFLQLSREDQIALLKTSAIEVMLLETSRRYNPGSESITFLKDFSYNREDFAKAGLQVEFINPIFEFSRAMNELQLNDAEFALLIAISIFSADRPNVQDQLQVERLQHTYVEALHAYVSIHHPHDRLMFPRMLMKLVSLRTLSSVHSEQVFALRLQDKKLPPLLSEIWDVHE
Procedure, shortened: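 Human LXRα ligand-binding domain (aa 183-447) with a His tag, expressed in E. coli, biotinylated and coupled to streptavidin-allophycocyanin. A biotinylated SRC1 peptide (aa 675-699) was coupled to streptavidin-europium. Final concentrations: 10 nM protein and peptide in pH 7.5 MOPS buffer, compound 1 nM–100 µM. Incubated 2-4 h at room temperature; time-resolved FRET read at 665 nm. Efficacy is the maximal fluorescence increase relative to 24(S),25-epoxycholesterol.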

[2] = biological target: T2, Oxysterols receptor LXR-alpha (Homo sapiens, UniProt Q13133); assay: Binding affinity towards LXR alpha receptor was determined in a competition binding assay
T2 sequence (Q13133 whole entry): T1 sequence (whole entry)

[3] = biological target: T1, Oxysterols receptor LXR-alpha (Homo sapiens); assay: Tested for its ability to activate Liver X receptor-alpha expressed as Relative efficacy determined by maximal increase in relative fluorescence in LiSA by 100 uM
Procedure, shortened: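 TR-FRET ligand-sensing assay of SRC1 peptide recruitment to biotinylated human LXRα LBD (aa 183-447, E. coli), 10 nM each in MOPS/NaF buffer pH 7.5. Run at room temperature for 2-4 h, read at 665 nm. Relative efficacy is the maximal increase in relative fluorescence compared with 24(S),25-epoxycholesterol. Compounds tested up to 100 µM.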

[4] = biological target: T2, Oxysterols receptor LXR-alpha; assay: Concentration required for half maximal activity was calculated in human nuclear oxysterol receptor liver X receptor-alpha in LiSA.
Procedure, shortened: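 Human LXRα ligand-binding domain (aa 183-447) with His tag, expressed in E. coli, purified and biotinylated. Protein and biotinylated SRC1 peptide (aa 675-699) were pre-bound to streptavidin-APC and streptavidin-europium. The final mix (10 nM each) was read by TR-FRET at 665 nm after 2-4 h at room temperature. Compounds 1 nM-100 µM; EC50 from half-maximal fluorescence, n = 3, standard error.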

With `CC(C)C[C@@H](O)C[C@@H](C)[C@H]1CC[C@H]2[C@@H]3CC=C4C[C@@H](O)CC[C@]4(C)[C@H]3CC[C@]12C` the RE [1] was < 0.1.
For `CC(C)CC[C@H](O)[C@@H](C)[C@H]1CC[C@H]2[C@@H]3CC=C4C[C@@H](O)CC[C@]4(C)[C@H]3CC[C@]12C`, the Ki [2] was 180 nM and the RE [3] was < 0.1.
`CC(C)C[C@H](O)C[C@@H](C)[C@H]1CC[C@H]2[C@@H]3CC=C4C[C@@H](O)CC[C@]4(C)[C@H]3CC[C@]12C` gave an RE [1] of 0.7 and an EC50 [4] of 5900 nM.
`CNC(=O)CC[C@@H](C)[C@H]1CC[C@H]2[C@@H]3CC=C4C[C@@H](O)CC[C@]4(C)[C@H]3CC[C@]12C` showed an RE [1] of 0.55 and an EC50 [4] of 720 nM.
Compound `CC(C)CC[C@@H](O)[C@@H](C)[C@H]1CC[C@H]2[C@@H]3CC=C4C[C@@H](O)CC[C@]4(C)[C@H]3CC[C@]12C` [22(R)-HYDROXYCHOLESTEROL] has an RE [1] of 0.85 and an EC50 [4] of 325 nM.
In the case of `CC(C)C(=O)NC[C@@H](C)[C@H]1CC[C@H]2[C@@H]3CC=C4C[C@@H](O)CC[C@]4(C)[C@H]3CC[C@]12C`, the RE [1] is reported as < 0.1.
In the case of `C[C@H](CCC(=O)N(C)C)[C@H]1CC[C@H]2[C@@H]3CC=C4C[C@@H](O)CC[C@]4(C)[C@H]3CC[C@]12C`, the RE [1] is reported as 1.4 and the EC50 [4] is reported as 170 nM.
`CC(C)[C@@H](O)CC[C@@H](C)[C@H]1CC[C@H]2[C@@H]3CC=C4C[C@@H](O)CC[C@]4(C)[C@H]3CC[C@]12C` was tested, and the RE [1] was 1 and the EC50 [4] was 130 nM.
In the case of `C[C@H](CC[C@H]1OC1(C)C)[C@H]1CC[C@H]2[C@@H]3CC=C4C[C@@H](O)CC[C@]4(C)[C@H]3CC[C@]12C`, the RE [1] is reported as 1 and the EC50 [4] is reported as 670 nM.
`C[C@@H](CO)CCC[C@@H](C)[C@H]1CC[C@H]2[C@@H]3CC=C4C[C@@H](O)CC[C@]4(C)[C@H]3CC[C@]12C` showed an RE [1] of 0.3 and an EC50 [4] of 250 nM.
Work on `CC(C)CCC[C@](C)(O)[C@H]1CC[C@H]2[C@@H]3CC=C4C[C@@H](O)CC[C@]4(C)[C@H]3CC[C@@]21C` yielded an RE [1] of 1 and an EC50 [4] of 470 nM.
For `CC(C)C(=O)CC[C@@H](C)[C@H]1CC[C@H]2[C@@H]3CC=C4C[C@@H](O)CC[C@]4(C)[C@H]3CC[C@]12C`, the RE [1] was 1.3 and the EC50 [4] was 180 nM.
For `C[C@H](CCC(=O)O)[C@H]1CC[C@H]2[C@@H]3CC=C4C[C@@H](O)CC[C@]4(C)[C@H]3CC[C@]12C`, the RE [1] was 0.2 and the EC50 [4] was 3000 nM.
`COC(=O)CC[C@@H](C)[C@H]1CC[C@H]2[C@@H]3CC=C4C[C@@H](O)CC[C@]4(C)[C@H]3CC[C@]12C` was tested, and the RE [1] was 1.1 and the EC50 [4] was 105 nM.
`CC(C)CCC[C@@H](C)[C@H]1CC[C@H]2[C@@H]3CC=C4C[C@@H](O)CC[C@]4(C)[C@H]3CC[C@]12C` was tested, and the RE [1] was < 0.1.
Work on `CC(C)[C@H](O)CC[C@@H](C)[C@H]1CC[C@H]2[C@@H]3CC=C4C[C@@H](O)CC[C@]4(C)[C@H]3CC[C@]12C` yielded an RE [1] of 0.85 and an EC50 [4] of 220 nM.
In the case of `C[C@H](C[C@@H](CO)C(C)(C)O)[C@H]1CC[C@H]2[C@@H]3CC=C4C[C@@H](O)CC[C@]4(C)[C@H]3CC[C@]12C`, the RE [1] is reported as < 0.1.
`C[C@H](CC[C@@H]1OC1(C)C)[C@H]1CC[C@H]2[C@@H]3CC=C4C[C@@H](O)CC[C@]4(C)[C@H]3CC[C@]12C` [24(S),25-EPOXYCHOLESTEROL] gave an RE [1] of 1 and an EC50 [4] of 460 nM.
In the case of `C[C@H](CNC(=O)N(C)C)[C@H]1CC[C@H]2[C@@H]3CC=C4C[C@@H](O)CC[C@]4(C)[C@H]3CC[C@]12C`, the RE [1] is reported as < 0.1.
`C[C@H](CCCC(C)(C)O)[C@H]1CC[C@H]2[C@@H]3CC=C4C[C@@H](O)CC[C@]4(C)[C@H]3CC[C@]12C` gave an RE [1] of 0.35 and an EC50 [4] of 1160 nM.
